# Shown are actives, neighbours in structure and some others; about 3.3% of the full set was active somewhere.
# Exocytosis inh: LAMP-1 surface exposure blockers, TALL-104 cells – cell-based, flow cytometry, MLPCN library, primary screen; 360,000 tested, 0.66% active; inhibition, % at 10 µM; TALL-104 LAMP-1 surface exposure; cells stimulated with thapsigargin and PMA;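 active means inhibition above about 55%, limit read from the data; inconclusive means no clear call, values can overlap the other calls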
# NRP1-CendR mod: modulators of CendR peptide binding to NRP-1, primary screen, biochemical, fluorescence polarization, uHTS; Neuropilin-1 (Homo sapiens), O14786; FAM-RPARPAR peptide binding to NRP-1; inhibition, % at 25 µM; AID 602438, 2012; 360,000 tested, 0.85% active;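 active means inhibition or corrected inhibition above about 18%, plus a signal ratio from 0.5 to 1.5, limit read from the data, passing the limit was not always enough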
# ABCB6 inh MLPCN: ABCB6 transporter inhibitors, primary screen, K562-ABCB6 cells, flow cytometry, MLPCN library | 360,000 tested, 0.19% active | ATP-binding cassette sub-family B member 6 (Homo sapiens), Q9NP58 | fluorescence ratio to DMSO, % at 10 µM | AID 602162, 2011 | K562-ABCB6 porphyrin accumulation, 1 h; hits give low values;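 active means fluorescence ratio to DMSO below 75%, the collection mean minus 3 SD; inconclusive means too few cells collected in the well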;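 further: signal is porphyrin accumulated inside mitochondria; 100% equals median channel fluorescence of DMSO control wells; lower ratio means ABCB6 inhibition with less porphyrin fluorescence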
# Myeloid diff 2: induction of myeloid progenitor differentiation, primary screen, cell-based, flow cytometry, MLPCN library | ER-HoxA9 myeloid progenitors, lysozyme-GFP differentiation | calls only at 10 µM | 360,000 tested, 1% active;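 active means normalized GFP-positive differentiation at or above the plate's own cutoff, the solvent-only control mean plus 3 SD; inconclusive means no clear call, values can overlap the other calls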;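 further: cells exposed to compound for four days before flow analysis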
# ATG4B inh: ATG4B protease inhibitors, primary screen, biochemical, fluorescence, uHTS; Cysteine protease ATG4B (Homo sapiens), Q9Y4P1; ATG4B cleavage of LC3-PLA2, NBD-HPC fluorescence, 1 h; inhibition, % at 8.33 µM; 340,000 tested, 0.51% active; AID 504462, 2011; in the data active means inhibition above about 40%
# Arrestin-AP2 inh: inhibitors of beta-arrestin/AP2 binding, primary screen, biochemical, GPCR trafficking, flow cytometry; beta-arrestin 1 C-terminal peptide binding to AP2 beta2-adaptin appendage (human); FITC-arrestin peptide / GST-AP2 beads; AP2 beta2 appendage carries R879A mutation; inhibition, % at 10 µM; 340,000 tested, 0.31% active; AID 504490, 2011;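 active means inhibition above a set limit, near 3 SD of compounds lacking own fluorescence, cut at about 54% in these data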;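 further: plate controls were DMSO wells for no effect and 5 µM unlabelled arrestin peptide for full effect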
#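 System: GST-AP2 R879A glutathione beads. Medium: PBS with 0.05% Tween 20 and 0.1% BSA. Also added: FITC-arrestin peptide, 50 nM. Incubation: 12 min plus 1 h, RT. Measured by: high-throughput flow cytometry of beads, ex 488, em 535 nm. Evaluation: percent drop in bead-associated FITC signal.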
# An asterisk follows results filed as active; i = inactive; ? = inconclusive; . = no result shown; + = active, no number.
SMILES,Exocytosis inh,NRP1-CendR mod,ABCB6 inh MLPCN,Myeloid diff 2,ATG4B inh,Arrestin-AP2 inh
Fc1ccc(CNC(=S)Nc2ccccc2Cl)cc1,-4.1,1.8,98.0,i,10.2,3.4
CC(=O)c1c(C)[nH]c(C(=O)N(C)C(c2ccccc2)c2ccccc2)c1C,-0.4,0.3,97.0,i,-6.6,-11.3
COc1ccc(-c2[nH]c(-c3ccc4c(c3)OCO4)nc2-c2ccccc2)cc1,6.6,17.5,87.0,i,23.0,-10.1
Cc1ccc(-n2nc3c([n+]2[O-])CCc2c-3no[n+]2[O-])cc1,-0.8,3.7,99.0,+,2.0,-1.9
O=C1COc2ccc(C(=O)COC(=O)/C=C/c3ccco3)cc2N1,-2.9,-35.3,97.0,i,-3.2,9.6
CC1CCN(C(=O)CCNS(=O)(=O)c2ccc3c(c2)oc(=O)n3C)CC1,3.4,11.7,98.0,i,0.2,10.5
COc1ccc(-n2nc(C(=O)NCC(=O)NC3CCCCCC3)c3ccccc3c2=O)c(OC)c1,-2.3,19.3*,96.0,i,-6.7,-1.1
CC(=O)N1CCC(N(CCN2CCOCC2)C(=S)Nc2ccccc2C)CC1,1.7,4.6,97.0,i,1.3,-4.0
CC(C)NC(=O)COc1coc(CN2CCN(c3ccccc3)CC2)cc1=O,-0.6,23.2*,100.0,i,0.0,-0.6
Cc1ccc(N2CCN(C(=O)C(=O)c3cccc(Br)c3)CC2)cc1,1.1,-20.8,.,i,.,.
COc1ccccc1C(=O)NCCCNC(=O)c1cccnc1,-2.3,33.0*,96.0,i,-6.5,-8.9
COc1ccc(/C=C/c2nc(-c3ccccc3O)n[nH]2)cc1OC,64.6*,-2.6,94.0,i,-10.6,1.6
O=S(=O)(NCc1ccccc1)c1ccc(Cl)cc1,-7.0,15.7,99.0,i,-7.7,-7.7
CC(=O)Nc1cccc(-c2csc(NCc3ccccc3)n2)c1,2.0,25.7*,95.0,i,-4.9,38.6
CC(C(=O)NCC1CCCO1)N1C(=O)C2C3CC(C(Br)C3Br)C2C1=O (stereo unspecified),3.3,19.1*,90.0,i,-5.8,-10.1
Cc1cccc(NS(=O)(=O)c2ccc3oc(=O)ccc3c2)c1C,-1.9,9.8,96.0,i,2.3,13.3
COC(=O)c1ccc(NC(=S)NC2CC2)cc1,-1.0,-9.7,99.0,i,-4.3,20.2
COc1ccc(N2C(=O)CCC(C(=O)NCc3ccccn3)C2c2ccc(OC)c(OC)c2)cc1 (stereo unspecified),-3.8,21.5*,100.0,i,-5.9,-12.6
COc1ccc(S(=O)(=O)Cc2ccccc2)cc1N,-0.5,5.5,107.0,+,1.2,13.9
CCN(CC)NC(=S)Nc1ccccc1,8.0,-1.3,99.0,i,12.7,3.2
Cc1cc(C(F)(F)F)c(C#N)c(SCC(=O)Nc2nc3ccccc3s2)n1,3.1,-116.7,286.0,+,-5.0,38.0
O=S(=O)(c1ccc(N2CCCC2)cc1)C(F)(F)F,-4.7,14.3,96.0,+,6.9,-0.3
CC(NCCC(Cc1ccccc1)c1ccco1)c1ccccc1 (stereo unspecified),-0.6,4.4,106.0,i,11.9,-0.5
O=C1Nc2ccc(F)cc2C12Nc1ccccc1-c1nnc(SCc3ccccc3F)nc1O2 (stereo unspecified),-0.3,-37.6,106.0,i,10.8,5.8
COc1ccc(CNC(=O)CSc2nnc3nc(C)cc(C)n23)cc1OC,1.4,2.6,96.0,+,-0.7,-8.2
SMILES,Exocytosis inh,NRP1-CendR mod,ABCB6 inh MLPCN,Myeloid diff 2,ATG4B inh,Arrestin-AP2 inh
COc1ccc(S(=O)(=O)N2CCN(C)CC2)cn1,-2.6,22.4*,95.0,i,-2.4,1.7
Cc1ccc(NC(=O)c2cc(-c3cc(F)ccc3OCC3CCCO3)n[nH]2)cc1NS(C)(=O)=O (stereo unspecified),-0.6,27.9*,93.0,i,.,.
O=C1NC[C@H](Cc2ccccc2)N(C[C@H]2CCCN2C[C@H](Cc2ccccc2)N2C[C@H](Cc3ccc(O)cc3)N(CCc3ccccc3)C(=O)C2=O)C1=O,1.1,0.1,103.0,i,.,10.7
O=C(NCCS(=O)(=O)N1CCN(c2cccc(Cl)c2)CC1)C1CC1,-3.9,-0.3,97.0,i,-3.0,-1.4
O=c1c2ccccc2sc2nc(CCl)nn12,-1.0,7.1,98.0,i,-3.9,-11.4
COCCN1C(=O)/C(=C/c2ccc(Oc3ccc([N+](=O)[O-])cn3)c(OC)c2)SC1=Nc1ccccc1,2.5,-17.6,100.0,i,-3.1,6.3
CC(C)NS(=O)(=O)c1ccc2c(c1)oc(=O)n2C,1.6,21.9*,98.0,i,3.5,-5.0
COc1ccc(C(C(=O)NC2CCCCC2)N(C(=O)c2ccco2)c2ccc(-n3cnnn3)c(C)c2)cc1 (stereo unspecified),2.7,-7.9,101.0,i,-17.1,2.2
CCn1cc(C(=O)NCC(OC)OC)c(=O)c2cc(S(=O)(=O)N3CCC(C)CC3)ccc21,6.3,11.5,102.0,+,-8.8,9.2
COc1ccc(-c2cn[nH]c2-c2ccc(OCc3ccc(F)cc3)cc2O)cc1OC,19.1,0.9,89.0,i,30.6,2.2
CC1Nc2ccc(C(=O)NC3CCCCC3)cc2NC1=O (stereo unspecified),-9.5,-191.3,144.0,+,-3.3,6.5
COc1cccc(N2[C@@H](CC(C)=O)c3cc(C(F)(F)F)ccc3S2(=O)=O)c1,7.1,-2.6,98.0,i,-6.7,2.7
Cc1cc(Br)cc(C=Nc2ccc(N3CCOCC3)cc2)c1O,73.5*,-39.6,98.0,i,-4.7,19.8
COc1ccc(/C=C/c2ccc3ccccc3[n+]2C)cc1OC,2.5,-9.7,287.0,+,-4.7,-2.6
Cc1ccc(O)c(CNCCNCc2cc(C)ccc2O)c1,-15.6,25.2*,93.0,i,-4.1,10.9
CC(=O)c1cccc(-c2ccnc3c2CC(C(=O)NCCC(F)(F)F)O3)c1 (stereo unspecified),1.6,-2.0,96.0,i,.,.
Cc1c(C(=O)Nc2ccccc2)cn2c(nc3ccccc32)c1C#N,4.3,-7.7,92.0,i,7.7,13.6
O=C(CCn1c(=O)c2cccn2c2cccnc21)NCc1cccc(Cl)c1,-2.7,27.0*,99.0,i,-2.5,-4.2
Cc1ccc(-c2cn(S(=O)(=O)c3ccc(C)cc3)nc2N)cc1,2.9,-2.5,93.0,i,-9.7,12.7
COc1ccc(Nc2nc(N)nc(CCl)n2)cc1,57.1*,0.4,104.0,i,-9.0,-0.1
CCCOc1ccc(OCC(=O)c2[nH]c(C)c(C(C)=O)c2C)cc1,-0.3,40.6*,98.0,i,2.8,15.5

# Screening results deposited in PubChem BioAssay by several laboratories.
